As a reminder, the IC50 is the concentration that gives 50% inhibition.

What all share (format): functional
In test [1] the test system is Plasmodium falciparum. The experiment in a line: Antimalarial activity against MRA-150, chloroquine, pyrimethamine, mefloquine-resistant asexual blood stage Plasmodium falciparum Dd2 after 72 hrs by SYBR green assay. As to conditions: Dd2, 72 h. The essentials:
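Dd2 parasites were kept in O-positive human erythrocytes in RPMI 1640 with Albumax I, hypoxanthine and HEPES. Ring-stage cultures (1% hematocrit, 1% parasitemia) were given eight- or ten-point dilutions of 20 to 0.02 μM in 0.1% DMSO for 72 h at 37 °C under low O2. Growth was read by SYBR green, with uninfected-erythrocyte background and normalisation to untreated 0.1% DMSO controls. IC50 came from a four-parameter variable-slope fit, mean of ≥2 independent experiments ± S.D.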

For test [2], the system named is Plasmodium falciparum. In words: Antimalarial activity against MRA-150, chloroquine, pyrimethamine, mefloquine-resistant asexual blood stage Plasmodium falciparum Dd2 assessed as rescue at 10 uM after 72 hrs by SYBR green assay in presence of 200 uM IPP. Put shortly: (§1)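 Single-concentration test (10 or 20 μM) run with or without 200 μM IPP on ring-stage Dd2 cultures (1% hematocrit, 1% parasitemia) in human erythrocytes. Incubation was 72 h at 37 °C under reduced O2. Growth was read by SYBR green, with background from uninfected erythrocytes and normalisation to untreated DMSO vehicle controls.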

Test [3] deals with Plasmodium falciparum. In words: Antimalarial activity against MRA-150, chloroquine, pyrimethamine, mefloquine-resistant asexual blood stage Plasmodium falciparum Dd2 at 20000 nM after 72 hrs by SYBR green assay. As to conditions: Dd2, 72 h, read-out: GI. The essentials:
as §1

For test [4], the system named is Plasmodium falciparum. In words: Antimalarial activity against MRA-150, chloroquine, pyrimethamine, mefloquine-resistant asexual blood stage Plasmodium falciparum Dd2 assessed as rescue at 2.5 uM after 72 hrs by SYBR green assay in presence of 200 uM IPP.
Test [5] concerns Plasmodium falciparum. The experiment in a line: Antimalarial activity against MRA-150, chloroquine, pyrimethamine, mefloquine-resistant asexual blood stage Plasmodium falciparum Dd2 at 10000 nM after 72 hrs by SYBR green assay. The settings on record: Dd2, 72 h, read-out: GI. The essentials:
as §1

Test [6] relates to Plasmodium falciparum. The experiment in a line: Antimalarial activity against MRA-150, chloroquine, pyrimethamine, mefloquine-resistant asexual blood stage Plasmodium falciparum Dd2 assessed as rescue after 72 hrs by SYBR green assay in presence of 200 uM IPP. As to conditions: Dd2, 72 h. Put shortly: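 Ring-stage Dd2 cultures (1% hematocrit, 1% parasitemia, human erythrocytes) were grown with 200 μM IPP and a 10 to 0.02 μM serial dilution for 72 h at 37 °C under reduced O2. Growth was read by SYBR green and normalised to untreated 0.1% DMSO controls. Data are the mean ± S.D. of two or more independent experiments.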

In test [7] the test system is Escherichia coli. In words: Antibacterial activity against Escherichia coli BL21(DE3) after 18 hrs by cell density meter. Put shortly:
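Overnight culture (37 °C, 200 rpm) diluted 100-fold into LB, grown to OD600 ~0.6, then diluted 10,000-fold; mixed 1:1 with compound prediluted in LB at 500, 250 and 125 μM; 5% DMSO final. Incubated 18 h, 37 °C, 200 rpm; growth normalized to untreated inoculum and compared with 5% DMSO vehicle; controls fosmidomycin 100 μM, uninoculated medium; three independent experiments.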

The subject of test [8] is Plasmodium falciparum. The experiment in a line: Antimalarial activity against MRA-150, chloroquine, pyrimethamine, mefloquine-resistant asexual blood stage Plasmodium falciparum Dd2 assessed as rescue at 20 uM after 72 hrs by SYBR green assay in presence of 200 uM IPP. The essentials: as §1
Test [9] relates to Plasmodium falciparum. In words: Antimalarial activity against MRA-150, chloroquine, pyrimethamine, mefloquine-resistant asexual blood stage Plasmodium falciparum Dd2 assessed as rescue at 5 uM after 72 hrs by SYBR green assay in presence of 200 uM IPP.

Active and inactive are the calls of the source. The calls are words filed in the database; no cut-off is given here.

In the case of `COc1ccc([C@H]2N[C@H](C(=O)O)Cc3c2[nH]c2ccccc32)cc1OC`, the IC50 in [1] is > 20000 nM. Same read-out and setting: the same measure for `O=C(O)[C@@H]1Cc2c([nH]c3ccccc23)[C@H](c2ccc(Cl)cc2Cl)N1`: > 10000 nM; for `O=C(O)[C@@H]1Cc2c([nH]c3ccccc23)[C@@H](c2ccc(C(F)(F)F)cc2C(F)(F)F)N1`: > 10000 nM. For the compound `O=CN(O)CCCP(=O)(O)O` [FOSMIDOMYCIN], the Activity in test [2] turned out to be 100%. Turning to `COC(=O)[C@@H]1Cc2c([nH]c3ccccc23)[C@@H](c2ccccc2)N1`, the inhibition of growth at 20 µM in test [3] is 20%. For `O=C(O)[C@@H]1Cc2c([nH]c3ccccc23)[C@H](c2ccccc2)N1`, the half-inhibitory concentration (IC50) in [1] was > 10000 nM.

`CNC(=O)[C@@H]1Cc2c([nH]c3ccccc23)[C@@H](c2ccc(Cl)cc2C)N1`: in test [1], the IC50 was determined as 1850 nM. The Activity in test [2] came out at 50%. Consider `Cc1ccc([C@@H]2N[C@H](C(=O)O)Cc3c2[nH]c2ccccc32)c(Cl)c1`, for which the half-maximal inhibitory concentration (IC50) in test [1] is > 10000 nM. In test [1], `O=C(O)[C@H]1Cc2c([nH]c3ccccc23)[C@@H](c2ccc(Cl)cc2Cl)N1` had a 50% inhibitory concentration (IC50) of 3000 nM. In addition, in [2], the Activity came out at 60%. Take `CNNC(=O)[C@@H]1Cc2c([nH]c3ccccc23)[C@@H](c2ccc(Cl)cc2Cl)N1`: the IC50 in test [1] worked out at 1940 nM. Besides, in test [2], the Activity is given as 80%. The compound `O=C(O)C1Cc2c([nH]c3ccccc23)C(c2ccc(Cl)cc2Cl)N1` (stereo not given) came in with a half-inhibitory concentration (IC50) in test [1] of 210 nM. In addition, the Activity in [4] is reported as 100%. Turning to `Cc1ccc([C@H]2N[C@H](C(=O)O)Cc3c2[nH]c2ccccc32)c(C)c1`, the inhibition of growth at 10 µM in test [5] came out at 70%. Take `O=C(O)[C@@H]1Cc2c([nH]c3ccccc23)[C@@H](c2ccc(Cl)cc2)N1`: in [1], the IC50 came out at 1170 nM. The Activity in test [2] is on record as 50%.

On to `CN1CC(=O)N2[C@H](c3ccc4c(c3)OCO4)c3[nH]c4ccccc4c3C[C@@H]2C1=O` [TADALAFIL], for which, in [1], the IC50 was > 20000 nM.

Consider `CCCCNC(=O)[C@@H]1Cc2c([nH]c3ccccc23)[C@@H](c2ccc(Cl)cc2Cl)N1`, for which the inhibition of growth at 10 µM in test [5] amounted to 80%.

For `Cc1cc(Cl)ccc1[C@H]1N[C@H](C(=O)O)Cc2c1[nH]c1ccccc21`, the IC50 in test [1] is 700 nM; in [6], > 10000 nM. The Activity in test [4] is 100%. Further, the outcome in [7] was inactive.

As to `COc1ccc([C@H]2N[C@H](C(=O)O)Cc3c2[nH]c2ccccc32)c(OC)c1`, the IC50 in [1] is > 20000 nM. Take `Cc1ccc([C@H]2N[C@H](C(=O)O)Cc3c2[nH]c2ccccc32)c(Cl)c1`: the IC50 in test [1] was 410 nM; in test [6], > 10000 nM. Also, the Activity in [4] turned out to be 100%. In addition, the result in test [7] was inactive. With `O=C(O)[C@H]1Cc2c([nH]c3ccccc23)[C@H](c2ccc(Cl)cc2Cl)N1`, the concentration for half-maximal inhibition (IC50) in test [1] was > 10000 nM. In test [1], `CNC(=O)[C@@H]1Cc2c([nH]c3ccccc23)[C@@H](c2ccc(C)cc2Cl)N1` returned a half-inhibitory concentration (IC50) of 340 nM. For the same compound, the Activity in test [4] stood at 100%. In addition, the result in test [7] was inactive. For the compound `CNC(=O)[C@@H]1Cc2c([nH]c3ccccc23)[C@@H](c2ccc(Cl)cc2Cl)N1`, the results for the half-inhibitory concentration (IC50) in test [1] and in test [6] were 190 nM and > 10000 nM, respectively. For the same compound, the Activity in [4] came out at 100%. In [7], the result was inactive. `COC(=O)[C@@H]1Cc2c([nH]c3ccccc23)[C@@H](c2ccc(Cl)cc2Cl)N1` displayed an IC50 in test [1] of 6800 nM. Besides, the Activity in test [8] is reported as 20%. `CNC(=O)[C@@H]1Cc2c([nH]c3ccccc23)[C@@H](c2ccc(C(F)(F)F)cc2C(F)(F)F)N1`: the IC50 in [1] was > 10000 nM. `COC(=O)[C@H]1Cc2c([nH]c3ccccc23)[C@H](c2ccc(Cl)cc2Cl)N1`: the half-inhibitory concentration (IC50) in test [1] was found to be 7700 nM. The Activity in [8] is 0%. Regarding `O=C(O)[C@@H]1Cc2c([nH]c3ccccc23)[C@@H](c2ccc(F)cc2F)N1`, the Activity in test [9] came to 100%. The IC50 in test [1] was 780 nM; in [6] it was > 10000 nM. Also, the outcome in test [7] was inactive. Compound `O=C(NC1CCCCC1)[C@@H]1Cc2c([nH]c3ccccc23)[C@@H](c2ccc(Cl)cc2Cl)N1` showed an IC50 in [1] of 2830 nM. In addition, the Activity in test [2] is given as 0%. In turn, `Clc1ccc(C2NCCc3c2[nH]c2ccccc32)c(Cl)c1` (racemic) returned an IC50 in test [1] of 10000 nM. The same measure, in the same setting: the same measure for `O=C(O)[C@@H]1Cc2c([nH]c3ccccc23)[C@H](c2ccc(F)cc2F)N1`: > 20000 nM. In the case of `CNC(=O)[C@@H]1Cc2c([nH]c3ccccc23)[C@@H](c2ccc(C)cc2C)N1`, in test [5], the inhibition of growth at 10 µM is 70%. In the case of `O=C(O)[C@@H]1Cc2c([nH]c3ccccc23)[C@@H](c2ccc(Cl)cc2Cl)N1`, the IC50 was 250 nM in test [1] and > 10000 nM in test [6]. The Activity in test [4] was found to be 100%. In addition, the outcome in [7] was inactive. As for `O=C(O)[C@@H]1Cc2c([nH]c3ccccc23)[C@@H](c2ccccc2)N1`, the half-inhibitory concentration (IC50) in [1] is > 10000 nM. `CC(C)NC(=O)[C@@H]1Cc2c([nH]c3ccccc23)[C@@H](c2ccc(Cl)cc2Cl)N1`: in [5], the inhibition of growth at 10 µM turned out to be 50%.

For `Cc1ccc([C@@H]2N[C@H](C(=O)O)Cc3c2[nH]c2ccccc32)c(C)c1`, the concentration for half-maximal inhibition (IC50) in [1] was > 10000 nM. In the case of `CNC(=O)[C@@H]1Cc2c([nH]c3ccccc23)[C@@H](c2ccc(F)cc2F)N1`, the IC50 in test [1] amounted to 1200 nM. The Activity in test [4] was determined as 100%. For the same compound, the outcome in [7] was inactive. `NC(=O)[C@@H]1Cc2c([nH]c3ccccc23)[C@@H](c2ccc(Cl)cc2Cl)N1` gave an IC50 in test [1] of 1200 nM. Besides, in [2], the Activity is listed as 50%. As to `O=C(O)[C@@H]1Cc2c([nH]c3ccccc23)[C@@H](c2ccccc2Cl)N1`, the midpoint of inhibition in [1], the IC50, lay at 3280 nM. Besides, the Activity in test [2] came out at 60%.
